In ChEMBL document CHEMBL1125291, “New 8-(trifluoromethyl)-substituted quinolones. The benefits of the 8-fluoro group with reduced phototoxic risk” (1992):
Converted amounts (≈) assume the structure as drawn.

Species on record: Mus musculus
Assay: Days of the first positive reaction in […] mice.
Assay type: functional
Details: not given
How it was run: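 Phototoxic skin reaction test in depilated female CD-1 mice. A single oral dose (gavage) or subcutaneous dose was given, followed 1 h later by 3 h of UVA exposure (320–400 nm). The regimen was repeated for up to 4 consecutive days, with initial doses of 30, 100 and 300 mg/kg. PTD50 was derived by the probit method. The first day of positive reaction and the no-effect dose were taken from the raw data.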

| SMILES | Day of first positve reaction |
| --- | --- |
| CCn1cc(C(=O)O)c(=O)c2cc(F)c(N3CCN(C)CC3)cc21 [PEFLOXACIN] | 4 |
| CCNCC1CCN(c2c(F)cc3c(=O)c(C(=O)O)cn(C4CC4)c3c2F)C1 (stereo unspecified) [PD-117558] | 1 |

Species on record: Mus musculus
Assay: Number of mice which show positive phototoxic reaction in 5 mice
Assay type: functional
Details: not given

| SMILES | No. of pos rxns |
| --- | --- |
| CCn1cc(C(=O)O)c(=O)c2cc(F)c(N3CCN(C)CC3)cc21 [PEFLOXACIN] | 2 |
| CCNCC1CCN(c2c(F)cc3c(=O)c(C(=O)O)cn(C4CC4)c3c2F)C1 (stereo unspecified) [PD-117558] | 5 |

System: Escherichia coli
Assay: In vivo efficacy in mouse protection test in Escherichia coli Vogel administered by subcutaneous injection.
Assay type: functional
Details: Escherichia coli, sc; read-out: PD50
How it was run: (§1)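 Acute lethal systemic infections in female Charles River CD-1 mice. A single dose was given at challenge, orally by gavage or by subcutaneous injection. PD50 (median protective dose, mg/kg) was determined.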

| SMILES | ED50 |
| --- | --- |
| CCn1cc(C(=O)O)c(=O)c2cc(F)c(N3CCN(C)CC3)cc21 [PEFLOXACIN] | 2 mg/kg |
| CCNCC1CCN(c2c(F)cc3c(=O)c(C(=O)O)cn(C4CC4)c3c2F)C1 (stereo unspecified) [PD-117558] | 1 mg/kg |

System: Escherichia coli
Assay: In vivo efficacy in mouse protection test in Escherichia coli Vogel dose administered orally by gavage.
Assay type: functional
Details: Escherichia coli, po; read-out: PD50
How it was run: as §1

| SMILES | ED50 |
| --- | --- |
| CCn1cc(C(=O)O)c(=O)c2cc(F)c(N3CCN(C)CC3)cc21 [PEFLOXACIN] | 3 mg/kg |
| CCNCC1CCN(c2c(F)cc3c(=O)c(C(=O)O)cn(C4CC4)c3c2F)C1 (stereo unspecified) [PD-117558] | 4.2 mg/kg |

System: Escherichia coli
Assay: Minimum inhibitory concentration (MIC) against gram negative bacteria Escherichia coli H-560.
Assay type: functional
Details: Escherichia coli; read-out: MIC
How it was run: (§2)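 MICs were determined by standard broth microtitration against 11 Gram-positive and Gram-negative organisms, in µg/mL. Values come from duplicate or triplicate experiments and are accurate to ±50%.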

| SMILES | MIC |
| --- | --- |
| CCn1cc(C(=O)O)c(=O)c2cc(F)c(N3CCN(C)CC3)cc21 [PEFLOXACIN] | 0.1 µg/mL (≈ 0.3 µM) |
| CCNCC1CCN(c2c(F)cc3c(=O)c(C(=O)O)cn(C4CC4)c3c2F)C1 (stereo unspecified) [PD-117558] | 0.013 µg/mL (≈ 0.0332 µM) |

System: Escherichia coli
Assay: Minimum inhibitory concentration (MIC) against gram negative bacteria Escherichia coli Vogel.
Assay type: functional
Details: Escherichia coli; read-out: MIC
How it was run: as §2

| SMILES | MIC |
| --- | --- |
| CCn1cc(C(=O)O)c(=O)c2cc(F)c(N3CCN(C)CC3)cc21 [PEFLOXACIN] | 0.025 µg/mL (≈ 0.075 µM) |
| CCNCC1CCN(c2c(F)cc3c(=O)c(C(=O)O)cn(C4CC4)c3c2F)C1 (stereo unspecified) [PD-117558] | 0.05 µg/mL (≈ 0.128 µM) |

System: Enterobacter cloacae
Assay: Minimum inhibitory concentration (MIC) against gram negative bacteria Enterobacter cloacae MA-2646.
Assay type: functional
Details: not given

| SMILES | MIC |
| --- | --- |
| CCNCC1CCN(c2c(F)cc3c(=O)c(C(=O)O)cn(C4CC4)c3c2F)C1 (stereo unspecified) [PD-117558] | 0.1 µg/mL (≈ 0.255 µM) |

System: Klebsiella pneumoniae
Assay: Minimum inhibitory concentration (MIC) against gram negative bacteria Klebsiella pneumoniae MGH-2.
Assay type: functional
Details: Klebsiella pneumoniae; read-out: MIC
How it was run: as §2

| SMILES | MIC |
| --- | --- |
| CCn1cc(C(=O)O)c(=O)c2cc(F)c(N3CCN(C)CC3)cc21 [PEFLOXACIN] | 0.05 µg/mL (≈ 0.15 µM) |
| CCNCC1CCN(c2c(F)cc3c(=O)c(C(=O)O)cn(C4CC4)c3c2F)C1 (stereo unspecified) [PD-117558] | 0.2 µg/mL (≈ 0.511 µM) |

Species on record: Mus musculus
Assay: Dose required to induce phototoxic reaction in 50% of mice by probit method at different dosage forms.
Assay type: functional
Details: not given

| SMILES | PTD50 |
| --- | --- |
| CCn1cc(C(=O)O)c(=O)c2cc(F)c(N3CCN(C)CC3)cc21 [PEFLOXACIN] | 265 mg/kg |
| CCNCC1CCN(c2c(F)cc3c(=O)c(C(=O)O)cn(C4CC4)c3c2F)C1 (stereo unspecified) [PD-117558] | <30 mg/kg |

Species on record: Mus musculus
Assay: Dose which has no effect to induce phototoxic reaction in 50% of mice by probit method.
Assay type: functional
Details: not given

| SMILES | No effect dose |
| --- | --- |
| CCn1cc(C(=O)O)c(=O)c2cc(F)c(N3CCN(C)CC3)cc21 [PEFLOXACIN] | >172 mg/kg |
| CCNCC1CCN(c2c(F)cc3c(=O)c(C(=O)O)cn(C4CC4)c3c2F)C1 (stereo unspecified) [PD-117558] | 30 mg/kg |

System: Mus musculus
Assay: Maximum tolerance dose was measured for phototoxic skin reaction by po administration
Assay type: functional
Details: not given

| SMILES | MTD |
| --- | --- |
| CCn1cc(C(=O)O)c(=O)c2cc(F)c(N3CCN(C)CC3)cc21 [PEFLOXACIN] | 300 mg/kg |
| CCNCC1CCN(c2c(F)cc3c(=O)c(C(=O)O)cn(C4CC4)c3c2F)C1 (stereo unspecified) [PD-117558] | 30 mg/kg |

System: not listed separately
Assay: Minimum inhibitory concentration (MIC) against gram negative bacteria Prot. rettgeri M-1771.
Assay type: functional, Providencia rettgeri
Details: Providencia rettgeri; read-out: MIC
How it was run: as §2

| SMILES | MIC |
| --- | --- |
| CCn1cc(C(=O)O)c(=O)c2cc(F)c(N3CCN(C)CC3)cc21 [PEFLOXACIN] | 0.05 µg/mL (≈ 0.15 µM) |
| CCNCC1CCN(c2c(F)cc3c(=O)c(C(=O)O)cn(C4CC4)c3c2F)C1 (stereo unspecified) [PD-117558] | 0.4 µg/mL (≈ 1.02 µM) |

System: Pseudomonas aeruginosa
Assay: In vivo efficacy (s.c.) against Pseudomonas aeruginosa in mouse protection test
Assay type: functional
Details: Pseudomonas aeruginosa, sc; read-out: PD50
How it was run: as §1

| SMILES | ED50 |
| --- | --- |
| CCn1cc(C(=O)O)c(=O)c2cc(F)c(N3CCN(C)CC3)cc21 [PEFLOXACIN] | 26 mg/kg |
| CCNCC1CCN(c2c(F)cc3c(=O)c(C(=O)O)cn(C4CC4)c3c2F)C1 (stereo unspecified) [PD-117558] | 40 mg/kg |

System: Pseudomonas aeruginosa
Assay: In vivo efficacy (orally) against Pseudomonas aeruginosa in mouse protection test
Assay type: functional
Details: Pseudomonas aeruginosa, po; read-out: PD50
How it was run: as §1

| SMILES | ED50 |
| --- | --- |
| CCn1cc(C(=O)O)c(=O)c2cc(F)c(N3CCN(C)CC3)cc21 [PEFLOXACIN] | 38 mg/kg |
| CCNCC1CCN(c2c(F)cc3c(=O)c(C(=O)O)cn(C4CC4)c3c2F)C1 (stereo unspecified) [PD-117558] | 59 mg/kg |

System: Pseudomonas aeruginosa
Assay: Minimum inhibitory concentration (MIC) against gram negative bacteria Pseudomonas aeruginosa UI-18.
Assay type: functional
Details: Pseudomonas aeruginosa; read-out: MIC
How it was run: as §2

| SMILES | MIC |
| --- | --- |
| CCn1cc(C(=O)O)c(=O)c2cc(F)c(N3CCN(C)CC3)cc21 [PEFLOXACIN] | 0.4 µg/mL (≈ 1.2 µM) |
| CCNCC1CCN(c2c(F)cc3c(=O)c(C(=O)O)cn(C4CC4)c3c2F)C1 (stereo unspecified) [PD-117558] | 0.4 µg/mL (≈ 1.02 µM) |

System: Streptococcus pyogenes
Assay: In vivo efficacy (s.c.) against Streptococcus pyogenes C-203 in mouse protection test
Assay type: functional
Details: Streptococcus pyogenes, sc; read-out: PD50
How it was run: as §1

| SMILES | ED50 |
| --- | --- |
| CCn1cc(C(=O)O)c(=O)c2cc(F)c(N3CCN(C)CC3)cc21 [PEFLOXACIN] | 94 mg/kg |
| CCNCC1CCN(c2c(F)cc3c(=O)c(C(=O)O)cn(C4CC4)c3c2F)C1 (stereo unspecified) [PD-117558] | 0.5 mg/kg |

System: Streptococcus pyogenes
Assay: In vivo efficacy (orally) against Streptococcus pyogenes C-203 in mouse protection test
Assay type: functional
Details: Streptococcus pyogenes, po; read-out: PD50
How it was run: as §1

| SMILES | ED50 |
| --- | --- |
| CCn1cc(C(=O)O)c(=O)c2cc(F)c(N3CCN(C)CC3)cc21 [PEFLOXACIN] | 110 mg/kg |
| CCNCC1CCN(c2c(F)cc3c(=O)c(C(=O)O)cn(C4CC4)c3c2F)C1 (stereo unspecified) [PD-117558] | 1.8 mg/kg |

System: Staphylococcus aureus
Assay: Minimum inhibitory concentration (MIC) against gram positive bacteria Staphylococcus aureus H-228.
Assay type: functional
Details: Staphylococcus aureus; read-out: MIC
How it was run: as §2

| SMILES | MIC |
| --- | --- |
| CCn1cc(C(=O)O)c(=O)c2cc(F)c(N3CCN(C)CC3)cc21 [PEFLOXACIN] | 0.2 µg/mL (≈ 0.6 µM) |
| CCNCC1CCN(c2c(F)cc3c(=O)c(C(=O)O)cn(C4CC4)c3c2F)C1 (stereo unspecified) [PD-117558] | 0.05 µg/mL (≈ 0.128 µM) |

System: Staphylococcus aureus
Assay: Minimum inhibitory concentration (MIC) against gram positive bacteria Staphylococcus aureus UC-76.
Assay type: functional
Details: Staphylococcus aureus; read-out: MIC
How it was run: as §2

| SMILES | MIC |
| --- | --- |
| CCn1cc(C(=O)O)c(=O)c2cc(F)c(N3CCN(C)CC3)cc21 [PEFLOXACIN] | 0.1 µg/mL (≈ 0.3 µM) |
| CCNCC1CCN(c2c(F)cc3c(=O)c(C(=O)O)cn(C4CC4)c3c2F)C1 (stereo unspecified) [PD-117558] | 0.006 µg/mL (≈ 0.0153 µM) |

System: Enterococcus faecalis
Assay: Minimum inhibitory concentration (MIC) against gram positive bacteria Streptococcus faecalis MGH-2.
Assay type: functional
Details: Enterococcus faecalis; read-out: MIC
How it was run: as §2

| SMILES | MIC |
| --- | --- |
| CCn1cc(C(=O)O)c(=O)c2cc(F)c(N3CCN(C)CC3)cc21 [PEFLOXACIN] | 0.8 µg/mL (≈ 2.4 µM) |
| CCNCC1CCN(c2c(F)cc3c(=O)c(C(=O)O)cn(C4CC4)c3c2F)C1 (stereo unspecified) [PD-117558] | 0.025 µg/mL (≈ 0.0639 µM) |

System: Streptococcus pneumoniae
Assay: Minimum inhibitory concentration (MIC) against gram positive bacteria Streptococcus pneumoniae SV-1.
Assay type: functional
Details: Streptococcus pneumoniae; read-out: MIC
How it was run: as §2

| SMILES | MIC |
| --- | --- |
| CCn1cc(C(=O)O)c(=O)c2cc(F)c(N3CCN(C)CC3)cc21 [PEFLOXACIN] | 0.8 µg/mL (≈ 2.4 µM) |
| CCNCC1CCN(c2c(F)cc3c(=O)c(C(=O)O)cn(C4CC4)c3c2F)C1 (stereo unspecified) [PD-117558] | 0.025 µg/mL (≈ 0.0639 µM) |

System: Streptococcus pyogenes
Assay: Minimum inhibitory concentration (MIC) against gram positive bacteria Streptococcus pyogenes C-203.
Assay type: functional
Details: Streptococcus pyogenes; read-out: MIC
How it was run: as §2

| SMILES | MIC |
| --- | --- |
| CCn1cc(C(=O)O)c(=O)c2cc(F)c(N3CCN(C)CC3)cc21 [PEFLOXACIN] | 0.8 µg/mL (≈ 2.4 µM) |

System: Streptococcus pneumoniae
Assay: In vivo efficacy (s.c.) against Streptococcus pneumoniae SV-1 in mouse protection test
Assay type: functional
Details: Streptococcus pneumoniae, sc; read-out: PD50
How it was run: as §1

| SMILES | ED50 |
| --- | --- |
| CCn1cc(C(=O)O)c(=O)c2cc(F)c(N3CCN(C)CC3)cc21 [PEFLOXACIN] | 96 mg/kg |
| CCNCC1CCN(c2c(F)cc3c(=O)c(C(=O)O)cn(C4CC4)c3c2F)C1 (stereo unspecified) [PD-117558] | 1.9 mg/kg |

System: Streptococcus pneumoniae
Assay: In vivo efficacy (orally) against Streptococcus pneumoniae SV-1 in mouse protection test
Assay type: functional
Details: Streptococcus pneumoniae, po; read-out: PD50
How it was run: as §1

| SMILES | ED50 |
| --- | --- |
| CCn1cc(C(=O)O)c(=O)c2cc(F)c(N3CCN(C)CC3)cc21 [PEFLOXACIN] | > 200 mg/kg |
| CCNCC1CCN(c2c(F)cc3c(=O)c(C(=O)O)cn(C4CC4)c3c2F)C1 (stereo unspecified) [PD-117558] | 3.3 mg/kg |
